Assay results: ChEMBL document CHEMBL1811814, “Synthesis and evaluation of indole, pyrazole, chromone and pyrimidine based conjugates for tumor growth inhibitory activities--development of highly efficacious cytotoxic agents” (Eur J Med Chem, 2010)

What was measured:
Assay type in all cases: functional
[1] = system: MOLT-4; assay: Growth inhibition of human MOLT4 cells
[2] = system: SF-539; assay: Growth inhibition of human SF539 cells
[3] = system: CCRF-CEM; assay: Growth inhibition of human CCRF-CEM cells assessed tumor cell growth at 10^-5 M; design: scale not given: the % may be the effect or the level left
Method in brief: (§1)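 NCI 60-human-tumor-cell-line panel screen. Each compound was tested at a single concentration of 10^-5 M, and percent growth of tumor cells was recorded for each cell line. Growth inhibition was expressed from these percent-growth values.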

[4] = system: SNB-75; assay: Growth inhibition of human SNB75 cells
[5] = system: MDA-MB-231; assay: Growth inhibition of human MDA-MB-231 cells
[6] = system: SK-MEL-5; assay: Growth inhibition of human SK-MEL-5 cells
[7] = system: SK-MEL-5; assay: Growth inhibition of human SK-MEL-5 cells assessed tumor cell growth at 10^-5 M; design: scale not given: the % may be the effect or the level left; method in brief: as §1
[8] = system: BT-549; assay: Growth inhibition of human BT549 cells assessed tumor cell growth at 10^-5 M; design: scale not given: the % may be the effect or the level left; method in brief: as §1
[9] = system: DU-145; assay: Growth inhibition of human DU145 cells
[10] = system: A498; assay: Growth inhibition of human A498 cells assessed tumor cell growth at 10^-5 M; design: scale not given: the % may be the effect or the level left; method in brief: as §1
[11] = system: EKVX; assay: Growth inhibition of human EKVX cells assessed tumor cell growth at 10^-5 M; design: scale not given: the % may be the effect or the level left; method in brief: as §1
[12] = system: 786-0; assay: Growth inhibition of human 786-0 cells
[13] = system: IGROV-1; assay: Growth inhibition of human IGROV1 cells
Method in brief: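 Follow-up panel testing at five concentrations (10^-4, 10^-5, 10^-6, 10^-7 and 10^-8 M) across the 60 human tumor cell lines. GI50 was obtained for each line from the concentration-response data, with the panel average GI50 also reported.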

[14] = system: ACHN; assay: Growth inhibition of human ACHN cells assessed tumor cell growth at 10^-5 M; design: scale not given: the % may be the effect or the level left; method in brief: as §1
[15] = system: HCT-15; assay: Growth inhibition of human HCT15 cells assessed tumor cell growth at 10^-5 M; design: scale not given: the % may be the effect or the level left; method in brief: as §1
[16] = system: SF-268; assay: Growth inhibition of human SF268 cells
[17] = system: HOP-92; assay: Growth inhibition of human HOP92 cells
[18] = system: OVCAR-5; assay: Growth inhibition of human OVCAR5 cells assessed tumor cell growth at 10^-5 M; design: scale not given: the % may be the effect or the level left; method in brief: as §1
[19] = system: OVCAR-8; assay: Growth inhibition of human OVCAR8 cells
[20] = system: CAKI-1; assay: Growth inhibition of human Caki1 cells assessed tumor cell growth at 10^-5 M; design: scale not given: the % may be the effect or the level left; method in brief: as §1
[21] = system: HT-29; assay: Growth inhibition of human HT-29 cells assessed tumor cell growth at 10^-5 M; design: scale not given: the % may be the effect or the level left; method in brief: as §1
[22] = system: U-251; assay: Growth inhibition of human U251 cells assessed tumor cell growth at 10^-5 M; design: scale not given: the % may be the effect or the level left
Method in brief: (§2)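 Single-dose screen at 10^-5 M across the 60 human tumor cell line panel, run to NCI standards. The value is the percent growth of each cell line in the presence of compound. Compounds active at this dose moved on to five-concentration testing (10^-4 to 10^-8 M).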

[23] = system: M14; assay: Growth inhibition of human M14 cells
[24] = system: NCI-H226; assay: Growth inhibition of human NCI-H226 cells assessed tumor cell growth at 10^-5 M; design: scale not given: the % may be the effect or the level left; method in brief: as §1
[25] = Growth inhibition of human […] cells assessed tumor cell growth at 10^-5 M; design: scale not given: the % may be the effect or the level left; method in brief: as §1
[26] = system: RXF 393; assay: Growth inhibition of human RXF393 cells assessed tumor cell growth at 10^-5 M; design: scale not given: the % may be the effect or the level left; method in brief: as §1
[27] = system: SK-OV-3; assay: Growth inhibition of human SKOV3 cells assessed tumor cell growth at 10^-5 M; design: scale not given: the % may be the effect or the level left; method in brief: as §1
[28] = system: MDA-MB-468; assay: Growth inhibition of human MDA-MB-468 cells
[29] = system: SF-295; assay: Growth inhibition of human SF295 cells
[30] = system: OVCAR-5; assay: Growth inhibition of human OVCAR5 cells
[31] = system: SR; assay: Growth inhibition of human SR cells assessed tumor cell growth at 10^-5 M; design: scale not given: the % may be the effect or the level left; method in brief: as §2
[32] = system: 786-0; assay: Growth inhibition of human 786-0 cells assessed tumor cell growth at 10^-5 M; design: scale not given: the % may be the effect or the level left; method in brief: as §1
[33] = system: CCRF-CEM; assay: Growth inhibition of human CCRF-CEM cells
[34] = system: NCI/ADR-RES; assay: Growth inhibition of human NCI/ADR-RES cells assessed tumor cell growth at 10^-5 M; design: scale not given: the % may be the effect or the level left; method in brief: as §1
[35] = system: TK-10; assay: Growth inhibition of human TK10 cells
[36] = Growth inhibition of human Hs 578T cells
[37] = system: COLO 205; assay: Growth inhibition of human COLO205 cells
[38] = system: SNB-19; assay: Growth inhibition of human SNB19 cells assessed tumor cell growth at 10^-5 M; design: scale not given: the % may be the effect or the level left; method in brief: as §2
[39] = Growth inhibition of human Hs 578T cells assessed tumor cell growth at 10^-5 M; design: scale not given: the % may be the effect or the level left; method in brief: as §1
[40] = system: Malme-3M; assay: Growth inhibition of human MALME-3M cells assessed tumor cell growth at 10^-5 M; design: scale not given: the % may be the effect or the level left; method in brief: as §1
[41] = system: BT-549; assay: Growth inhibition of human BT549 cells
[42] = system: MDA-MB-435; assay: Growth inhibition of human MDA-MB-435 cells assessed tumor cell growth at 10^-5 M; design: scale not given: the % may be the effect or the level left; method in brief: as §1
[43] = system: PC-3; assay: Growth inhibition of human PC3 cells
[44] = system: UO-31; assay: Growth inhibition of human UO31 cells
[45] = system: OVCAR-3; assay: Growth inhibition of human OVCAR3 cells
[46] = system: SN12C; assay: Growth inhibition of human SN12C cells assessed tumor cell growth at 10^-5 M; design: scale not given: the % may be the effect or the level left; method in brief: as §1
[47] = system: UO-31; assay: Growth inhibition of human UO31 cells assessed tumor cell growth at 10^-5 M; design: scale not given: the % may be the effect or the level left; method in brief: as §2
[48] = system: UACC-257; assay: Growth inhibition of human UACC257 cells assessed tumor cell growth at 10^-5 M; design: scale not given: the % may be the effect or the level left; method in brief: as §2
[49] = system: M14; assay: Growth inhibition of human M14 cells assessed tumor cell growth at 10^-5 M; design: scale not given: the % may be the effect or the level left; method in brief: as §1
[50] = system: CAKI-1; assay: Growth inhibition of human Caki1 cells
[51] = system: SF-295; assay: Growth inhibition of human SF295 cells assessed tumor cell growth at 10^-5 M; design: scale not given: the % may be the effect or the level left; method in brief: as §1
[52] = read-out: LC50 (the source's name)

Structure (SMILES): O=C1/C(=C\c2coc3ccccc3c2=O)c2ccccc2N1c1c(Cl)cccc1Cl
- GI50 [1]: 2.9 µM
- GI50 [2]: 3 µM
- CC50 [2, 52]: > 100 µM
- Activity [3]: 21.08%
- GI50 [4]: 1.9 µM
- CC50 [4, 52]: > 100 µM
- GI50 [5]: 3.8 µM
- CC50 [5, 52]: > 100 µM
- GI50 [6]: 2.4 µM
- CC50 [6, 52]: > 100 µM
- Activity [7]: 20.33%
- Activity [8]: 41.11%
- GI50 [9]: 4.6 µM
- CC50 [9, 52]: > 100 µM
- Activity [10]: 12.65%
- Activity [11]: 33.14%
- GI50 [12]: 3 µM
- CC50 [12, 52]: > 100 µM
- GI50 [13]: 1.6 µM
- CC50 [13, 52]: 97.9 µM
- Activity [14]: 54.64%
- Activity [15]: 24.69%
- GI50 [16]: 3.3 µM
- CC50 [16, 52]: > 100 µM
- GI50 [17]: 4.7 µM
- CC50 [17, 52]: > 100 µM
- Activity [18]: 101.76%
- GI50 [19]: 5.4 µM
- CC50 [19, 52]: > 100 µM
- Activity [20]: -7.88%
- Activity [21]: 47.62%
- Activity [22]: 36.04%
- GI50 [23]: 5.2 µM
- CC50 [23, 52]: > 100 µM
- Activity [24]: 90.68%
- Activity [25]: 10.21%
- Activity [26]: 44.09%
- Activity [27]: 74.8%
- GI50 [28]: 2.4 µM
- CC50 [28, 52]: > 100 µM
- GI50 [29]: 4.2 µM
- CC50 [29, 52]: > 100 µM
- GI50 [30]: 20.8 µM
- CC50 [30, 52]: > 100 µM
- Activity [31]: 19.47%
- Activity [32]: 27.05%
- GI50 [33]: 2 µM
- CC50 [33, 52]: > 100 µM
- Activity [34]: 36.14%
- GI50 [35]: 3.3 µM
- CC50 [35, 52]: > 100 µM
- GI50 [36]: 9.1 µM
- CC50 [36, 52]: > 100 µM
- GI50 [37]: 3.8 µM
- Activity [38]: 62.58%
- Activity [39]: 27.37%
- Activity [40]: 83.75%
- GI50 [41]: 2.8 µM
- CC50 [41, 52]: > 100 µM
- Activity [42]: 14.46%
- GI50 [43]: 1.3 µM
- CC50 [43, 52]: > 100 µM
- GI50 [44]: 1.8 µM
- CC50 [44, 52]: > 100 µM
- GI50 [45]: 2.6 µM
- CC50 [45, 52]: > 100 µM
- Activity [46]: 59.48%
- Activity [47]: 42.56%
- Activity [48]: 61.22%
- Activity [49]: 43.38%
- GI50 [50]: 2.4 µM
- CC50 [50, 52]: > 100 µM
- Activity [51]: -12.01%
